UHRF1 binding = UHRF1 methyl-DNA binding inhibition | UHRF1 binding to methylated oligo, TR-FRET | inhibition, % at 4.4 µM | 370,000 tested, 0.75% active; in the data active = inhibition above about 21%;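 note: UHRF1 SRA domain binding a hemimethylated CpG hairpin DNA probe; 0% = median of test compound wells and 100% = reference inhibitor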
ASAP1 inh = blocks human ASAP1-stimulated Arf1 GTP hydrolysis | Q9ULH1 | 360,000 tested, 0.19% active | GDP FP detection | inhibition, % at 16.5 µM; in the data active = inhibition above about 25%;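 note: 0% = vehicle with enzyme and substrate and 100% = no enzyme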
ARFGAP1 inhibitor = inhibitors of rat ARFGAP1. Arfgap1-stimulated ARF1 GTP hydrolysis, GDP FP detection. inhibition, % at 16.5 µM. 360,000 tested, 0.26% active. AID 651572;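 active = inhibition above a per-plate limit, mean inhibition of low control wells plus 3 SD, cut at about 25% in these data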;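 note: 0% = DMSO wells with enzyme and 100% = wells lacking Arfgap1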
Target sequence (Q62848 1-136 limits assumed): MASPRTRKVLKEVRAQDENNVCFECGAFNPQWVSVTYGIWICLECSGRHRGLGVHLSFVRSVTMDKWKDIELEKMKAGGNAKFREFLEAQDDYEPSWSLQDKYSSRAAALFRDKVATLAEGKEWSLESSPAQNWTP
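Repeats: one replicate per compound; assay system: rat Arfgap1 catalytic domain, aa 1-136; times: enzyme reaction 120 min at 25 °C after 20 min preincubation; detection: FP of antibody-bound GDP Alexa 633 tracer, ex 620/em 688 nm; benchmarks: high control wells lacking Arfgap1, low control full reaction with DMSO; reagent: human ARF1(Δ1-17)-GTP substrate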
TCR CD3 inh = blocks the human TCR-CD3 interaction; TAMRA-labeled TCR probe fluorescence, biochemical; 360,000 tested, 0.37% active; inhibition, % at 9.4 µM; AID 651800; in the data active = inhibition above about 19%;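 note: recombinant mutant TCR 2C K166C tagged with TAMRA read by polarization; 0% = receptor in buffer alone and 100% = receptor with positive control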
LEDGF integ inh = blocks HIV-1 LEDGF/p75-dependent DNA integration. AID 743269. 370,000 tested, 0.64% active. TR-FRET IN-LEDGF/p75 DNA integration, Eu/Cy5. inhibition, % at 3.7 µM;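 active = inhibition above the screen-wide mean plus 3 SD, cut at about 13% in these data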;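 note: signal is the Cy5 over europium emission ratio at 671 and 618 nm; 0% = plate median of compound wells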
MBD2 DNA inh = MBD2-methylated oligo binding inhibition. inhibition, % at 4.4 µM. 370,000 tested, 0.31% active. Q9UBB5. AID 686964. TR-FRET, MBD2 binding to methylated oligonucleotide; in the data active = inhibition above about 13%
ARFGAP1 inh conf = confirmation of rat ARFGAP1 inhibitors. shares compounds with ARFGAP1 inhibitor. ARFGAP1-stimulated ARF1 GTP hydrolysis, GDP tracer FP. inhibition, % at 16.5 µM. 890 tested, 30% active;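 active = average inhibition over triplicates above the hit cutoff set in the earlier primary screen, cut at about 25% in these data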;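 note: 0% = Arfgap1 plus ARF1-GTP with DMSO and 100% = wells lacking Arfgap1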
Target sequence (Q62848 whole entry, looked up): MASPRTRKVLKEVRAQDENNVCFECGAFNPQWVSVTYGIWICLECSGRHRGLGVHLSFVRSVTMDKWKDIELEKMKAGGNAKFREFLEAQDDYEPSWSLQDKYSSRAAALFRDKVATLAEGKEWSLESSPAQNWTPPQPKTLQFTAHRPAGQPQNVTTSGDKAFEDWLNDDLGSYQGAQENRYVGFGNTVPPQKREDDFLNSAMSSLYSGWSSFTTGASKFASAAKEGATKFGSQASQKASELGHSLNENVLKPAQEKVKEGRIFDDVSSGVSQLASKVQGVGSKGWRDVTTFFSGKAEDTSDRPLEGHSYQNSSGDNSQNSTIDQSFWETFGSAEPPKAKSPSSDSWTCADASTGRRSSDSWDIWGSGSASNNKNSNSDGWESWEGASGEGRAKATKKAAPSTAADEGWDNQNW
* marks the source's active call; other numbers are inactive results; . = not tested or not shown. This is a sample that favours compounds with a hit; in the whole collection about 2% have one here.

SMILES | UHRF1 binding | ASAP1 inh | ARFGAP1 inhibitor | TCR CD3 inh | LEDGF integ inh | MBD2 DNA inh | ARFGAP1 inh conf
CC(C)CC(=O)Nc1ccc(S(=O)(=O)N2CCCC2)cc1 | 0 | 6 | -12 | 0 | 1 | -3 | .
O=C(NCc1csc(-c2cccs2)n1)Nc1cccc(Cl)c1 | 6 | 2 | 26* | -6 | -3 | 1 | 6
CCOC(=O)N1CCN(C(=O)C2CCN(C(=O)c3ccc(C(C)(C)C)cc3)CC2)CC1 | 15 | 8 | -4 | -6 | 1 | 5 | .
COc1ccc(S(=O)(=O)NCC2CCC(C(=O)N3CCC4(CC3)OCCO4)CC2)cc1 (configuration not stated) | 7 | 0 | 35* | -6 | -2 | 2 | -7
COc1ccc(-c2c(-c3ccc(OCC(=O)NN)cc3O)n[nH]c2C(F)(F)F)cc1 | -1 | 25 | 32* | 5 | 1 | -1 | 24
CCN(CC)C(=O)C1=C(C)N(Cc2ccc(F)cc2)C(=O)C(CC(=O)NC(c2ccccc2)c2ccccc2)C1 (configuration not stated) | -2 | 1 | -8 | 1 | 1 | 5 | .
NS(=O)(=O)c1ccc(CNC(=S)NC2CCCC2)cc1 | 11 | 7 | 29* | 5 | 0 | 5 | 5
CCn1c(=O)c2c(nc(SCC(=O)N3CCC(C)CC3)n2C)n(C)c1=O | 5 | -15 | 6 | -3 | 3 | -1 | .
Cc1cc(O)c(C(C)C)cc1C1(c2cc(C(C)C)c(O)cc2C)OC(=O)c2ccccc21 | 0 | 18 | 27* | -1 | 4 | 0 | 19
COc1cc(NC(=O)c2ccccc2)ccc1NC(=O)Cc1ccccc1 | 1 | 15 | -6 | 1 | -4 | 4 | .
CC(=O)N1CCN(C(=O)c2cccc(S(=O)(=O)N3CCN(c4ccccc4)CC3)c2)CC1 | -3 | 24 | -8 | 2 | 6 | 3 | .
CS(=O)(=O)N(CC(=O)N1CCN(c2ccccc2F)CC1)c1ccc2c(c1)OCCO2 | 1 | -6 | 34* | 1 | -1 | 1 | -4
CCOC(=O)C1CCN(C(=O)c2ccc(OC)cc2OC)CC1 | 3 | 9 | 29* | -5 | -2 | -5 | 2
CNC(=O)[C@@H]1C[C@H]1[C@@H](NC(=O)OCc1ccccc1)c1ccccc1 | 1 | 4 | 25* | 5 | -2 | 4 | 2
Cc1ccc2nc(SCC(=O)c3ccccc3)nc(=O)n2c1 | 0 | 18 | 37* | 4 | -1 | 0 | 47*
COc1ccccc1NC(=O)CSc1nnc(CCNC(=O)c2ccc(C)cc2)n1C | 1 | -2 | 8 | 5 | -1 | 0 | .
O=C(NCc1ccccc1)C1CCN(c2nc(-c3ccc(Br)cc3)cs2)CC1 | 1 | . | . | . | -2 | -3 | .
O=C(Nc1ccccc1N1CCCC1)c1ccc(Cl)cc1Cl | -1 | -18 | 30* | 1 | -1 | 0 | -4
O=C(NC(c1ccc(F)cc1)c1ccc2ccccc2n1)C1CCN(Cc2cccc(C(F)(F)F)c2)CC1 (configuration not stated) | 2 | -5 | 28* | -6 | -3 | 5 | 14
COc1cc(NS(=O)(=O)c2ccc(C)cc2)c2ncccc2c1 | 0 | -5 | -2 | 6 | -26 | -2 | .
CN(CCOC(=O)c1cc2ccccc2o1)C1CN(Cc2cn(Cc3ccccc3Cl)nn2)S(=O)(=O)C1 (configuration not stated) | -1 | . | . | . | -1 | 5 | .
C=CCn1c(O)c2ccc(C(=O)N=NC(=O)c3ccc(F)cc3)cc2c1O | -1 | 13 | 2 | -5 | 1 | -2 | .
Cc1cc(C)nc(NC(=O)CSc2nn(-c3ccccc3)c(=S)s2)n1 | 3 | -8 | -5 | 1 | 6 | -1 | .
CC1(C)C[C@H]2C3=CCC4[C@@]5(C)CC[C@H](O)[C@@](C)(CO)C5CC[C@@]4(C)[C@]3(C)C[C@@H](O)[C@@]2(CO)[C@@H](O)[C@@H]1O (some centres not stated) | 6 | 9 | -9 | 0 | 1 | 2 | .
O=C(NC1=C(Nc2ccc(Cl)cc2)C(=O)c2ccccc2C1=O)c1ccccc1 | 5 | -33 | 7 | -6 | -1 | -9 | .
SMILES | UHRF1 binding | ASAP1 inh | ARFGAP1 inhibitor | TCR CD3 inh | LEDGF integ inh | MBD2 DNA inh | ARFGAP1 inh conf
CCNc1nc(NC(C)C)nc(N(C#N)C(C)C(=O)N(C)C)n1 (configuration not stated) | 4 | -8 | 10 | -5 | 0 | 4 | .
COc1ccc(NC(=O)COC(=O)c2c3c(nc4ccccc24)CCCC3)cc1Cl | 0 | 0 | 27* | 12 | 2 | -6 | 14
Cc1ccccc1NC(=O)NCCCN1CCCC1 | 0 | -2 | 26* | 2 | -3 | 3 | -5
CCc1ccc(S(=O)(=O)Nc2ccc(O)c3ccccc23)cc1 | -2 | 22 | -9 | -11 | 13 | -5 | .
CC1(C)Cc2c(cnn2-c2ccccc2)-c2c1c1ccccc1n2CC(O)CCl (configuration not stated) | 3 | 7 | 26* | 1 | 12 | 5 | 7
CCn1c(=O)c(C(=O)CN(C)CC(=O)Nc2ccccc2Br)c(N)n(Cc2ccccc2)c1=O | -2 | -9 | -6 | 11 | -4 | -2 | .
NS(=O)(=O)c1ccc(CNC(=O)C2CCCCC2)cc1 | 6 | 9 | 8 | 1 | 4 | -2 | .
CCN1CCN(c2ccc(S(=O)(=O)N3CCOCC3)cc2NC(=O)/C=C/c2ccc([N+](=O)[O-])cc2)CC1 | -3 | 13 | 37* | 6 | 3 | -5 | 37*
COc1ccccc1OCC(=O)NCC1CCCN(C(=O)c2ccccc2C(C)=O)C1 (configuration not stated) | 0 | -6 | 28* | -1 | 0 | -3 | -3
COc1cccc(/C=C/c2nc3c(cnn3-c3ccccc3)c(=O)[nH]2)c1 | 1 | 17 | 28* | 1 | 5 | -1 | 5
Cc1c(C(=O)Nc2ccc(-n3cnnn3)cc2)oc2ccccc12 | 0 | 24 | 26* | 0 | -3 | 1 | 47*
CCN(CC)CCCNC(=S)N1CCN(c2nc3ccccc3n2CC)CC1 | -2 | -11 | -2 | 2 | 3 | 5 | .
COc1ccc2oc(C(=O)OCC(=O)N3CC(C)OC(C)C3)c(C)c2c1 (configuration not stated) | 0 | 11 | 25* | 8 | 4 | -1 | 13
CC(=O)Nc1ccc(S(=O)(=O)NCc2ccc3[nH]c(C)cc3c2)cc1 | -3 | 1 | 9 | 1 | 4 | -6 | .
COC(=O)c1cnc(N2CCCN(S(=O)(=O)c3ccc(C(F)(F)F)cc3)CC2)nc1C(F)(F)F | 2 | -1 | -7 | 1 | 6 | 0 | .
